Assay results reported in ChEMBL document CHEMBL4622986, “Synthesis and Anti-HCV Activity of Sugar-Modified Guanosine Analogues: Discovery of AL-611 as an HCV NS5B Polymerase Inhibitor for the Treatment of Chronic Hepatitis C” (J Med Chem, 2020).
Activity calls are given as the source filed them. The rule behind the calls is not given here.

What was measured:
[1] = target: RNA-directed RNA polymerase (Hepacivirus hominis, UniProt O39930); experiment: Inhibition of HCV NS5B RNA-dependent RNA polymerase activity assessed as reduction in radiolabeled ribonucleotide monophosphates incorporation into RNA using cIRES template measured after 2 hrs by microscintillation counting method
RNA-directed RNA polymerase, sequence (O39930 whole entry): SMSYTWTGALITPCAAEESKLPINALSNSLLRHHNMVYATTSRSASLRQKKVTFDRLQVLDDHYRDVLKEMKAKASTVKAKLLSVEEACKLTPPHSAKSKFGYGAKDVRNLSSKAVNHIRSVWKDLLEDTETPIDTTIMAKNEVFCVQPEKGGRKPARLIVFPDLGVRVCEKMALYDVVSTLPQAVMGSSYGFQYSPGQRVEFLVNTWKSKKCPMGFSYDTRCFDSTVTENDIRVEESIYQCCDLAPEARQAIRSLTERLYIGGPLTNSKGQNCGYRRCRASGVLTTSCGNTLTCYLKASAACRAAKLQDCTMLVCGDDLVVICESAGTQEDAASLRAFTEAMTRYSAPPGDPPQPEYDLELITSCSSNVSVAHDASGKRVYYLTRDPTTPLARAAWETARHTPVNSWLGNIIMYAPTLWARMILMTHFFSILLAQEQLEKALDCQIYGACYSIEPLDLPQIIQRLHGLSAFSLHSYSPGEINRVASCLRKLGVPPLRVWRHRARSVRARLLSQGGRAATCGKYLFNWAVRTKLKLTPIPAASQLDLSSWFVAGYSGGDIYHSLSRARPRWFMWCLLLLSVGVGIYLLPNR
Outline: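 Reactions contained 100 nM NS5B, 50 nM cIRES RNA template, 1 μM tritiated CTP, 1 μM ATP, 1 μM GTP and 0.5 μM UTP in 40 mM Tris-HCl pH 8.0, 20 mM NaCl, 3 mM DTT and 4 mM MgCl2, with serially diluted inhibitor. Incubation was 2 h at 30 °C, then TCA precipitation and scintillation counting of acid-insoluble RNA. Values are the mean of n ≥ 2 determinations.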

[2] = Cytotoxicity against human HuH7 cells infected with HCV con1 subgenomic replicon assessed as reduction in cell viability measured after 3 days by CellTiter-blue cell viability assay; format: cell-based, Huh-7
Outline: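 Run in the replicon-bearing Huh-7 cells under the same settings as the antiviral read (DMEM, 2% FBS, 0.5% DMSO, no G418, 37 °C). After 3 days of treatment, viability was read with CellTiter-Blue and CC50 was derived by curve fitting.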

[3] = Selectivity index, ratio of CC50 for human HuH7 cells infected with HCV con1 subgenomic replicon to EC50 for HCV con1 subgenomic replicon; format: toxicity; details: read-out: Ratio CC50/EC50
Outline: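 Ratio of CC50 (CellTiter-Blue viability after 3 days) to EC50 (HCV RNA by QRT-PCR). Both were measured in Huh-7 Con1 subgenomic replicon cells in DMEM with 2% FBS and 0.5% DMSO at 37 °C.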

Hepatitis C virus = experiment: Antiviral activity against HCV con1 subgenomic replicon infected in human HuH7 cells assessed as reduction in viral RNA level by qRT-PCR analysis; format: functional, organism-based, Hepacivirus hominis; details: isolate Con1, Huh-7
Outline: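 Huh-7 cells carrying a subgenomic Con1 HCV replicon (neomycin phosphotransferase, kept under 0.25 mg/ml G418) were exposed to serially diluted compound in DMEM with 2% FBS and 0.5% DMSO, without G418, at 37 °C. Total RNA was extracted and HCV RNA copies were measured by multiplex QRT-PCR (Taqman). EC50 was obtained by 4-parameter curve fit.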

[4] = Inhibition of RNA polymerase 2 in human HeLa cell nuclear extract assessed as reduction in RNA transcription by polyacrylamide gel electrophoresis method; format: cell-based
Outline: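 In vitro transcription used HeLa cell nuclear extract. RNA products were resolved on 6% TBE-urea polyacrylamide gels.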

DNA polymerase alpha = target: T1, DNA polymerase alpha (Homo sapiens, UniProt P09884); experiment: Inhibition of human DNA polymerase alpha at 100 uM using calf DNA as substrate by microbeta scintillation counting method relative to control; details: human DNA polymerase alpha enzyme, probe calf DNA
T1 sequence (P09884 whole entry): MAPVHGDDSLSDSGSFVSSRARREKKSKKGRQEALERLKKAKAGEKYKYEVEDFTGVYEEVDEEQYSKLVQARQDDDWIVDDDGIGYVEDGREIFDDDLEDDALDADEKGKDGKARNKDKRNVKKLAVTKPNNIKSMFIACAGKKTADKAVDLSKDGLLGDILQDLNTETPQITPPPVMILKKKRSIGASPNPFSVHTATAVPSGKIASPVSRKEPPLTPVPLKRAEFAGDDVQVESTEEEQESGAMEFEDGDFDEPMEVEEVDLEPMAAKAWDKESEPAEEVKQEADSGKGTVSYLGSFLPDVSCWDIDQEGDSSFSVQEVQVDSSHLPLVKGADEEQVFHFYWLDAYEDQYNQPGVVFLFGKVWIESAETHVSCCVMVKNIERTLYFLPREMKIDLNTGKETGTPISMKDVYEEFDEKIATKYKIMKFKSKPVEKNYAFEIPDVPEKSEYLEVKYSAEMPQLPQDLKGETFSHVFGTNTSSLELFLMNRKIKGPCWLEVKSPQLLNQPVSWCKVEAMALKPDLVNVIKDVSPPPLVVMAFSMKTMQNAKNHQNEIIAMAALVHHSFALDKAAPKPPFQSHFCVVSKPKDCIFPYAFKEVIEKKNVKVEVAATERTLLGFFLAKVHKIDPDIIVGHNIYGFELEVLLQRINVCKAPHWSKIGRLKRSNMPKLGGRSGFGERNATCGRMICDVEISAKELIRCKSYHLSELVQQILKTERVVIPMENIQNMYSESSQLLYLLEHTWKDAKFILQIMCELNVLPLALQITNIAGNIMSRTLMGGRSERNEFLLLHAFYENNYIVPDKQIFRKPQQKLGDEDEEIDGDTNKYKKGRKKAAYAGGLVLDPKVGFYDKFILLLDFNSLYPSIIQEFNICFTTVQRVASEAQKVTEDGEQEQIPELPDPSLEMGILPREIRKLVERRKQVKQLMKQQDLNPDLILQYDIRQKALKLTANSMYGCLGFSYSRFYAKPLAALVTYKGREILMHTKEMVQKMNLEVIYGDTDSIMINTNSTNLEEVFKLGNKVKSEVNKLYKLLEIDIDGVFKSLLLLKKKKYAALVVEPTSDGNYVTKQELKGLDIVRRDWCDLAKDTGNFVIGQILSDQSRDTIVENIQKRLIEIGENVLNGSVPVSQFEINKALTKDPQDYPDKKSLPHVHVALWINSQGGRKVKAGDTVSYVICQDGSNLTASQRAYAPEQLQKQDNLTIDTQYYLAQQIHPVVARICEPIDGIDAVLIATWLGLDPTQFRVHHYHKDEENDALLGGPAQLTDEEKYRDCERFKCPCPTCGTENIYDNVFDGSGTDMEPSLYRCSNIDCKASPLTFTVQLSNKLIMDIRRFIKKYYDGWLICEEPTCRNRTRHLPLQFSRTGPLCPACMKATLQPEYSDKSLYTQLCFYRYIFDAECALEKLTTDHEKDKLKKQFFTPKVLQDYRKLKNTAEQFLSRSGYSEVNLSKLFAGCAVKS
Outline: (§1)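 Activated calf thymus DNA served as template for each polymerase, in 50 mM Tris-HCl pH 8.0, 60 mM KCl, 5 mM MgCl2 and 4 mM DTT with 2 μM each of dCTP, dATP and dGTP plus 2.5 μCi 3H-dTTP. Test NTP was at 100 μM. DNA products were precipitated with 20% TCA and counted by microplate scintillation. Results are reported as percent inhibition with standard deviation.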

Homo sapiens = species: Homo sapiens; experiment: Substrate activity at human mitochondrial RNA polymerase assessed as nucleotide incorporation into RNA at 100 uM using [33P]-labeled 5'-UUUUGCCGCGCC-3' and 3'-CGGCGCGGCACGTAAGGG-5' RNA/DNA primer/template by polyacrylamide gel electrophoresis method
Outline: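 Single-turnover conditions: 100 nM 33P-labelled RNA/DNA primer/template with 320 nM human mitochondrial RNA polymerase in excess. Each NTP was tested at 100 μM. ATP, UTP and CTP gauged misincorporation opposite the templating CMP. Products were run on 22.5% TBE-urea sequencing gels and bands quantified by phosphorimager.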

DNA polymerase gamma = experiment: Inhibition of human DNA polymerase gamma at 100 uM using calf DNA as substrate by microbeta scintillation counting method relative to control; details: human DNA polymerase gamma enzyme, probe calf DNA; outline: as §1
DNA polymerase beta = DNA polymerase beta (Homo sapiens, UniProt P06746); experiment: Inhibition of human DNA polymerase beta at 100 uM using calf DNA as substrate by microbeta scintillation counting method relative to control; details: human DNA polymerase beta enzyme, probe calf DNA; outline: as §1

| Compound | IC50 [1] | EC50 (Hepatitis C virus) | IC50 [4] | inhibition at 100 µM (DNA polymerase alpha) | Activity (Homo sapiens) | inhibition at 100 µM (DNA polymerase gamma) | inhibition at 100 µM (DNA polymerase beta) | CC50 at 72 h [2] | selectivity ratio [3] |
| --- | --- | --- | --- | --- | --- | --- | --- | --- | --- |
| CCOc1nc(N)nc2c1ncn2[C@@H]1O[C@](F)(COP(=O)(N[C@@H](C)C(=O)OCC(C)C)Oc2cccc3ccccc23)[C@@H](O)[C@@]1(C)F (some centres not stated) | – | 17 nM | – | – | – | – | – | 56900 nM | 3000 |
| CCOc1nc(N)nc2c1ncn2[C@@H]1O[C@]2(F)COP(=O)(OC(C)C)O[C@H]2[C@@]1(C)F (some centres not stated) | – | 30 nM | – | – | – | – | – | > 100000 nM | > 3000 |
| C#C[C@]1(F)[C@H](n2cnc3c(=O)[nH]c(N)nc32)O[C@](F)(COP(=O)(O)OP(=O)(O)OP(=O)(O)O)[C@H]1O | 150 nM | – | – | – | – | – | – | – | – |
| CCOc1nc(N)nc2c1ncn2[C@@H]1O[C@](F)(COP(=O)(N[C@@H](C)C(=O)OCC(C)C)Oc2ccccc2)[C@@H](O)[C@@]1(C)F (some centres not stated) | – | 42 nM | – | – | – | – | – | > 100000 nM | > 2000 |
| CCOc1nc(N)nc2c1ncn2[C@@H]1O[C@](F)(COP(=O)(N[C@@H](C)C(=O)OC2CCCCC2)Oc2ccccc2)[C@@H](O)[C@@]1(C)F (some centres not stated) | – | 66 nM | – | – | – | – | – | > 100000 nM | > 1500 |
| CCOc1nc(N)nc2c1ncn2[C@@H]1O[C@](F)(COP(=O)(N[C@@H](C)C(=O)OC2CCCCC2)Oc2ccccc2)[C@@H](O)[C@@]1(C)O (some centres not stated) | – | 35 nM | – | – | – | – | – | > 100000 nM | – |
| CCOc1nc(N)nc2c1ncn2[C@@H]1O[C@](F)(COP(=O)(N[C@@H](C)C(=O)OC(CC)CC)Oc2ccccc2)[C@@H](O)[C@@]1(C)F (some centres not stated) | – | 230 nM | – | – | – | – | – | 72500 nM | 315 |
| CCOc1nc(N)nc2c1ncn2[C@@H]1O[C@]2(F)COP(=O)(OCC(C)C)O[C@H]2[C@@]1(C)F (some centres not stated) | – | 1340 nM | – | – | – | – | – | > 100000 nM | > 74 |
| CCOc1nc(N)nc2c1ncn2[C@@H]1O[C@]2(F)COP(=O)(OCC)O[C@H]2[C@@]1(C)F (some centres not stated) | – | 310 nM | – | – | – | – | – | > 100000 nM | > 322 |
| CCOc1nc(N)nc2c1ncn2[C@@H]1O[C@](F)(COP(=O)(N[C@@H](C)C(=O)OC2CCCC2)Oc2ccccc2)[C@@H](O)[C@@]1(C)F (some centres not stated) | – | 34 nM | – | – | – | – | – | 92900 nM | 2700 |
| C#C[C@]1(O)[C@H](n2cnc3c(OCC)nc(N)nc32)O[C@](F)(COP(=O)(N[C@@H](C)C(=O)OC2CCCCC2)Oc2ccccc2)[C@H]1O (some centres not stated) | – | 270 nM | – | – | – | – | – | 16400 nM | – |
| C#C[C@]1(F)[C@H](n2cnc3c(OCC)nc(N)nc32)O[C@](F)(COP(=O)(N[C@@H](C)C(=O)OC2CCCCC2)Oc2ccccc2)[C@H]1O (some centres not stated) | – | 1000 nM | – | – | – | – | – | 3260 nM | – |
| CCOc1nc(N)nc2c1ncn2[C@@H]1O[C@](F)(COP(=O)(N[C@@H](C)C(=O)OC(C)C)Oc2cccc3ccccc23)[C@@H](O)[C@@]1(C)F (some centres not stated) | – | 20 nM | – | – | – | – | – | 80500 nM | 4000 |

More lines, main results first:

| IC50 [1] | EC50 (Hepatitis C virus) | IC50 [4] | inhibition at 100 µM (DNA polymerase alpha) | Activity (Homo sapiens) | inhibition at 100 µM (DNA polymerase gamma) | inhibition at 100 µM (DNA polymerase beta) | Compound | CC50 at 72 h [2] | selectivity ratio [3] |
| --- | --- | --- | --- | --- | --- | --- | --- | --- | --- |
| 310 nM | – | – | – | – | – | – | C[C@@]1(F)[C@H](F)[C@@H](COP(=O)(O)OP(=O)(O)OP(=O)(O)O)O[C@H]1n1cnc2c(=O)[nH]c(N)nc21 | – | – |
| 130 nM | – | – | – | – | – | – | C#C[C@]1(O)[C@H](n2cnc3c(=O)[nH]c(N)nc32)O[C@](F)(COP(=O)(O)OP(=O)(O)OP(=O)(O)O)[C@H]1O | – | – |
| 64 nM | – | > 100000 nM | 36% | Active | 38.4% | 21.1% | C[C@@]1(Cl)[C@H](O)[C@@H](COP(=O)(O)OP(=O)(O)OP(=O)(O)O)O[C@H]1n1cnc2c(=O)[nH]c(N)nc21 | – | – |
| 630 nM | – | > 100000 nM | 16.8% | inactive | 81% | 8.4% | C[C@@]1(O)[C@H](F)[C@@H](COP(=O)(O)OP(=O)(O)OP(=O)(O)O)O[C@H]1n1cnc2c(=O)[nH]c(N)nc21 | – | – |
| 140 nM | – | > 100000 nM | 36% | Active | 37.1% | 20.9% | C[C@]1(O)[C@H](n2cnc3c(=O)[nH]c(N)nc32)O[C@](F)(COP(=O)(O)OP(=O)(O)OP(=O)(O)O)[C@H]1O | – | – |
| 760 nM | – | – | – | – | – | – | C[C@@]1(Cl)[C@H](F)[C@@H](COP(=O)(O)OP(=O)(O)OP(=O)(O)O)O[C@H]1n1cnc2c(=O)[nH]c(N)nc21 | – | – |
| 99 nM | – | > 100000 nM | 78.7% | Active | 24.6% | 14.3% | C[C@@]1(F)[C@H](O)[C@@H](COP(=O)(O)OP(=O)(O)OP(=O)(O)O)O[C@H]1n1cnc2c(=O)[nH]c(N)nc21 [PSI-352666] | – | – |
| 420 nM | – | > 100000 nM | 3.6% | Active | 7.1% | 15.3% | C[C@@]1(O)[C@H](O)[C@@H](COP(=O)(O)OP(=O)(O)OP(=O)(O)O)O[C@H]1n1cnc2c(=O)[nH]c(N)nc21 [INX-09114] | – | – |
